# Measured values from different studies.
# Compare with care: the assays were run in different laboratories.
# Target: Calcium/calmodulin-dependent protein kinase type 1D (CAMK1D, Homo sapiens, UniProt Q8IU85)
Structure (SMILES),read-out,action,technique,concentration,endpoint,result
CN1CC(Oc2cnc(C#N)cc2-c2ccn3nc(NC(=O)C4CC4)cc3c2)C1,enzyme activity,inhibitor,,1 µM,inhibition,-2%
C[C@@H]1CN(c2cc(-c3nn(C)c4ccc(OC5(C)CC5)cc34)ncn2)C[C@H](C)O1,cell-free assay,,competition with immobilised ligand,1 µM,remaining binding,100%
Cn1c2c(Cl)c(Cl)ccc2c2cn[nH]c(=O)c21,thermal stability,,DSF,10 µM,ΔTm,-0.1 °C
CC1=C(C#N)C(c2ccc3c(c2)c(NC(=O)c2ccccc2C)nn3C)C(C#N)=C(C)N1,cell-free assay,,competition with immobilised ligand,1 µM,remaining binding,93%
CN1CCC2(CC1)NC(=O)c1c(c3ccc(Cl)c(Cl)c3n1C)C2C#N (racemic),thermal stability,,DSF,10 µM,ΔTm,-0.4 °C
CNC(=O)c1cc(Oc2ccc(NC(=O)Nc3ccc(Cl)c(C(F)(F)F)c3)cc2)ccn1,enzyme activity,inhibitor,,0.3 µM,inhibition,11%
O=C1Nc2ccc(Cl)cc2C1=Cc1cc(Cl)c(O)c(Cl)c1,cell-free assay,,,0.5 µM,remaining signal,104%
CNCc1ccccc1-c1csc([C@@H](C)Nc2nc(C)nc3cc(OC)c(OC)cc23)c1,cell-free assay,,competition with immobilised ligand,1 µM,remaining binding,100%
CCN(CC)c1ccc(C2=NNC(=O)CC2C)cc1[N+](=O)[O-] (stereo not drawn),enzyme activity,inhibitor,,10 µM,remaining activity,105%
CCS(=O)(=O)c1cc2cc(C[C@@](O)(CC(C)(C)c3ccc(F)cc3C(N)=O)C(F)(F)F)[nH]c2cn1,cell-free assay,,competition with immobilised ligand,1 µM,remaining binding,89%
Nc1ncnc2occ(-c3ccc(NC(=O)Nc4cc(C(F)(F)F)ccc4F)cc3)c12,cell-free assay,inhibitor,,20 µM,remaining signal,2.8%
Cc1cc(NC(=O)c2cccc3cc(-c4cccc5[nH]nc(N)c45)ccc23)ccc1F,enzyme activity,inhibitor,,0.1 µM,activity vs control,102%
COc1cc2ncnc(Nc3ccc(Oc4ccccc4)c(C)c3C)c2cc1OC,enzyme activity,inhibitor,,1 µM,inhibition,1%
O=c1cc(-c2cccc3c2Sc2ccccc2S3)oc(N2CCOCC2)c1,enzyme activity,inhibitor,,0.5 µM,remaining activity,106%
CO[C@@H](C)c1c(Nc2ccc([C@@H](N(C)C(=O)C3CCS(=O)(=O)CC3)C(F)(F)F)cc2)cnc2cc(Cl)nn12,cell-free assay,,competition with immobilised ligand,1 µM,remaining binding,100%
Cn1c2c(c3ccc(Cl)c(Cl)c31)C(C#N)C(C)(C)NC2=O (stereo not drawn),thermal stability,,DSF,10 µM,ΔTm,-0.6 °C
C[C@H](c1ccnc(Nc2nc3ccc(-c4cc(N(C)C)ncn4)cc3[nH]2)c1)N1CCN(C(=O)CC(F)(F)F)CC1,cell-free assay,,competition with immobilised ligand,0.1 µM,remaining binding,95%
COc1cccc2c(NCc3ccccc3)nc(-n3c(N)nc4ccccc43)nc12,target engagement in cells,inhibitor,chemoproteomics,20 mM,inhibition,0%
N#CC1c2c([nH]c3c(Cl)c(Cl)ccc23)C(=O)NC12CCCCC2 (racemic),thermal stability,,DSF,10 µM,ΔTm,0.7 °C
COc1cc2ncnc(Nc3ccc(F)c(Cl)c3)c2cc1OCCCN1CCOCC1,cell-free assay,,,0.5 µM,remaining signal,88.6%
O=C(Nc1cnn(-c2csc(C(=O)NC3COC3)c2)c1)Nc1c(F)cccc1Cl,enzyme activity,inhibitor,,5 µM,remaining activity,99.6%
